The record followed here is ChEMBL document CHEMBL4706774, “Creation of Fluorescent RXR Antagonists Based on CBTF-EE and Application to a Fluorescence Polarization Binding Assay” (ACS Med Chem Lett, 2021).

The nature of data set [1]: Fluorescence property of compound in EtOH assessed as molar extinction coefficient by UV-visible spectrophotometric method. The class given is physicochemical.
The target in data set [2] is T1, Retinoic acid receptor RXR-alpha (Homo sapiens) (UniProt P19793).
T1 sequence (whole entry): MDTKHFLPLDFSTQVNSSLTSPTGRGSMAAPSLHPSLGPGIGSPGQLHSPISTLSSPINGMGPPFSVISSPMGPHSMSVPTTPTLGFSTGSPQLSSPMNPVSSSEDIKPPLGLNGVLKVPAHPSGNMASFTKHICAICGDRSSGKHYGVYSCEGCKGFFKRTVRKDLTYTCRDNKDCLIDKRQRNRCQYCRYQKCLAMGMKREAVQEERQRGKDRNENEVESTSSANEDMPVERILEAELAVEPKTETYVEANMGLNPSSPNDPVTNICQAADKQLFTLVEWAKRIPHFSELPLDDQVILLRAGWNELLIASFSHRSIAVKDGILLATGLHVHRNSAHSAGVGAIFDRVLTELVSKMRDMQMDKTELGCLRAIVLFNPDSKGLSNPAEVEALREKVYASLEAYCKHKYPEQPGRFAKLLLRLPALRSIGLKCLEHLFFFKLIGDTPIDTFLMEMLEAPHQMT
In words: Antagonist activity against human RXRalpha expressed in COS1 cells incubated for 18 hrs by SEAP reporter gene assay. The class given is cell-based. The conditions noted are these: COS-1, filed as antagonist. (In general: In a reporter assay the amount or activity of a reporter protein is the signal.)

A short description of data set [3]: Fluorescence property of compound in EtOH assessed as emission wavelength by UV-visible spectrophotometric method. Format: physicochemical.
Data set [4] can be described thus: Fluorescence property of compound in MeOH assessed as molar extinction coefficient by UV-visible spectrophotometric method. Format: physicochemical.
A short description of data set [5]: Fluorescence property of compound in EtOH assessed as quantum yield by UV-visible spectrophotometric method. Format: physicochemical.
Data set [6] can be described thus: Fluorescence property of compound in EtOH assessed as excitation wavelength by UV-visible spectrophotometric method. The class given is physicochemical.
Data set [7] has as its target T2, Retinoic acid receptor RXR-alpha (Homo sapiens, UniProt P19793).
T2 sequence (P19793 whole entry): T1 sequence (whole entry)
Nature of the data set: Binding affinity to human RXRalpha-LBD (224 to 462 residues) expressed in Escherichia coli BL21(DE3) incubated for 2 hrs by fluorescence assay.

Data set [8] can be described thus: Fluorescence property of compound in MeOH assessed as emission wavelength by UV-visible spectrophotometric method. The class given is physicochemical. The method, boiled down:
(§1)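 Fluorescence excitation and emission spectra recorded on the compound at 1 μM in MeOH solution. Maxima of excitation and emission taken from these spectra.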

Data set [9] is described as follows: Fluorescence property of compound in MeOH assessed as quantum yield by UV-visible spectrophotometric method. The class given is physicochemical.
Data set [10] is described as follows: Fluorescence property of compound in MeOH assessed as excitation wavelength by UV-visible spectrophotometric method. The class given is physicochemical. The method, boiled down:
as §1

The target of data set [11] is T2, Retinoic acid receptor RXR-alpha. Nature of the data set: Binding affinity to human RXRalpha-LBD (224 to 462 residues) expressed in Escherichia coli BL21(DE3) incubated for 1 hr by fluorescence polarization assay. A general note: Fluorescence polarisation rises when a labelled molecule tumbles more slowly, as on binding a larger partner.

Activity calls are given as the source filed them. The rule behind the calls is not given here.

`CC1=CC(C)=[N+]2C1=C(c1ccc(C(=O)NCCOCCOc3cc4c(cc3-n3c(C(F)(F)F)nc5cc(C(=O)O)ccc53)C(C)(C)CCC4(C)C)cc1)c1c(C)cc(C)n1[B-]2(F)F`: the Activity in data set [1] is reported as 2.8 10^4L/mol; in [3], 509 nm; in data set [4], 2.8 10^4L/mol; in data set [5], 0.471; in data set [6], 499 nm; in [8], 508 nm. Further, the values for the Activity in data set [9] and in data set [10] were 0.349 and 499 nm, respectively. Also, the result in [2] was Active. For the same compound, the Kd was 761 nM in data set [7] and 375 nM in data set [11].

For `CC1(C)CCC(C)(C)c2cc(-n3c(C(F)(F)F)nc4cc(C(=O)O)ccc43)c(OCCOCCNc3ccc([N+](=O)[O-])c4nonc34)cc21`, the Activity in data set [1] is listed as 8.4 10^3L/mol; in [3], 527 nm; in data set [4], 6.7 10^3L/mol; in data set [5] it was 0.237; in data set [6], 461 nm; in data set [8] it was 530 nm. In addition, the Activity in data set [9] turned out to be 0.224; in data set [10], 464 nm. In [2], the outcome was Active. The equilibrium dissociation constant (Kd) in data set [7] is 629 nM.

For orientation: Kd means the equilibrium constant for the complex coming apart.
